Experimental findings from ChEMBL document CHEMBL1137668, “Activities of several classes of acyclic nucleoside phosphonates against camelpox virus replication in different cell culture models” (Antimicrob Agents Chemother, 2007) are described below.

The test system of data set [1] is Camelpox virus. The data set is described as follows: Antiviral activity against Camelpox virus CML1 infected in HEL299 cells assessed as inhibition of virus-induced cytopathic effect after 6 days by Giemsa staining. The format is functional, organism-based. The settings on record: CML1, HEL 299, 144 h. In general terms: Cytopathic effects are the visible damage that an infection or toxin causes in cultured cells.

Data set [2] relates to Camelpox virus. The data set is described as follows: Antiviral activity against Camelpox virus CML14 infected in HEL299 cells assessed as inhibition of virus-induced cytopathic effect after 6 days by Giemsa staining. The format is functional, organism-based. The settings on record: CML14, HEL 299, 144 h.
Data set [3] can be described thus: Cytotoxicity against HEL299 cells after 4 days by Z1 Coulter counting analysis. The format is cell-based, HEL 299. Conditions: human, HEL299 cells. In short, it runs like this:
(§1)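 Cell growth inhibition: HEL cells were seeded at 3.5 × 10³ per well and PHKs at 5 × 10³ per well. Serial dilutions were added in duplicate after 1 day (HEL) or 3 days (PHK). After 4 days with compound, cells were trypsinized and counted with a Coulter counter (8 μm lower limit). CC50 is the concentration reducing growth by 50%, mean ± SD of at least two experiments.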

Data set [4] is described as follows: Selectivity index, ratio of CC50 for HEL299 cells to EC50 for Camelpox virus CML1 infected in HEL299 cells. The format is toxicity, cell-based, HEL 299. The settings on record: human, HEL299 cells; read-out: Ratio CC50/IC50.
Data set [5] in a line: Selectivity index, ratio of CC50 for HEL299 cells to EC50 for Camelpox virus CML14 infected in HEL299 cells. The class given is toxicity, cell-based, HEL 299. The settings on record: human, HEL299 cells; read-out: Ratio CC50/IC50.
For data set [6], the system named is Camelpox virus. The data set is described as follows: Antiviral activity against Camelpox virus CML1 infected in human PHK assessed as inhibition of virus-induced cytopathic effect after 6 days by Giemsa staining. The class given is functional, organism-based. The settings on record: CML1, 144 h.
For data set [7], the system named is Camelpox virus. Kind of data set: Antiviral activity against Camelpox virus CML14 infected in human PHK assessed as inhibition of virus-induced cytopathic effect after 6 days by Giemsa staining. The class given is functional, organism-based. The settings on record: CML14, 144 h.
A short description of data set [8]: Cytotoxicity against human PHK after 4 days by Z1 Coulter counting analysis. Conditions: PHK cells. In short, it runs like this: as §1
The nature of data set [9]: Selectivity index, ratio of CC50 for human PHK to EC50 for Camelpox virus CML1 infected in human PHK.
Data set [10] can be described thus: Selectivity index, ratio of CC50 for human PHK to EC50 for Camelpox virus CML14 infected in human PHK.

For the compound `Nc1ncnc2c1ncn2CCOCP(=O)(O)O` [ADEFOVIR], the concentration for a half-maximal effect (EC50) was > 183 µM in data set [1], > 183 µM in [2], 162 µM in [6] and > 183 µM in [7]. Further, the values for the CC50 at 96 h in data set [3] and in [8] were 211 µM and 76 µM, respectively. Also, the selectivity ratio in [4] and in data set [5] was < 1 in each case. In addition, the “Ratio CC50/IC50” value in data set [9] is 0.5; in [10], <0.4.

For `Nc1nc(Cl)c2ncn(CCOCP(=O)(O)O)c2n1`, the EC50 in [1] is 6.9 µM; in data set [2] it was 9.3 µM; in data set [6] it was 7.9 µM; in data set [7], 15.9 µM. Moreover, the CC50 at 96 h in [3] stood at 8 µM; in data set [8], 1 µM. The selectivity ratio in [4] and in [5] was 1 in each case. For the same compound, the figures for the “Ratio CC50/IC50” value in [9] and in [10] were 0.2 and 0.1, respectively.

Turning to `Nc1nc(NCCCC(=O)O)c2ncn(CCOCP(=O)(O)O)c2n1`, the half-maximal effective concentration (EC50) in data set [1], in data set [2], in data set [6] and in [7] was > 134 µM in each case. The values for the cytotoxic concentration (CC50) at 96 h in [3] and in data set [8] were 282 µM and > 134 µM, respectively. Further, the selectivity ratio in [4] and in [5] was < 2 in each case. Further, the “Ratio CC50/IC50” value in data set [9] and in data set [10] was 1 in each case.

In the case of `Nc1cc(OCCOCP(=O)(O)O)nc(N)n1`, the EC50 in data set [1] was > 189 µM; in [2] it was > 189 µM; in [6], 49.2 µM; in data set [7] it was 53.7 µM. Further, the CC50 at 96 h in data set [3] was 66 µM; in data set [8], 4 µM. Also, the selectivity ratio in data set [4] and in data set [5] was < 0.3 throughout. Besides, the “Ratio CC50/IC50” value in [9] and in data set [10] was 0.1 each time.

Take `Nc1nc(NCCP(=O)(O)O)c2ncn(CCOCP(=O)(O)O)c2n1`: the EC50 in data set [1], in data set [2], in [6] and in data set [7] was > 127 µM throughout. In addition, the CC50 at 96 h worked out at 43 µM in data set [3] and 59 µM in data set [8]. For the same compound, the selectivity ratio in [4] and in data set [5] was < 0.3 throughout. In addition, the “Ratio CC50/IC50” value in data set [9] and in [10] was <0.5 each time.

With `C[C@@H](Cn1cnc2c(N)ncnc21)OCP(=O)(O)O`, the EC50 in data set [1], in data set [2], in data set [6] and in data set [7] was > 176 µM each time. Further, the CC50 at 96 h in data set [3] and in data set [8] was > 176 µM each time. The selectivity ratio in [4] was found to be 1. Further, the “Ratio CC50/IC50” value in data set [9] and in data set [10] was 1 in each case.

Turning to `Nc1nc(NC(CC(=O)O)C(=O)O)c2ncn(CCOCP(=O)(O)O)c2n1` (racemic), the half-maximal effective concentration (EC50) was 48.3 µM in data set [1], 46 µM in data set [2], > 124 µM in data set [6] and > 124 µM in [7]. For the same compound, the CC50 at 96 h in data set [3] was found to be 20 µM; in data set [8], 16 µM. In addition, the selectivity ratio in [4] and in [5] was 0.4 each time. For the same compound, the “Ratio CC50/IC50” value in data set [9] and in data set [10] was <0.1 in each case.

As to `NC1=NC(OC[C@@H]2CP(=O)(O)CO2)=CC(N)N1O` (stereo partly drawn), the half-maximal effective concentration (EC50) came to 5.2 µM in data set [1], 7.6 µM in data set [2], 16.1 µM in [6] and 18.4 µM in data set [7]. Also, the CC50 at 96 h was determined as 147 µM in data set [3] and 43 µM in [8]. In addition, the selectivity ratio was 28 in [4] and 19 in data set [5]. The results for the “Ratio CC50/IC50” value in [9] and in data set [10] were 3 and 2, respectively.

Turning to `C[C@H](O)[C@H](Nc1nc(N)nc2c1ncn2CCOCP(=O)(O)O)C(=O)O`, the concentration for a half-maximal effect (EC50) in [1] is 63 µM; in [2] it was 71.6 µM; in [6] it was > 128 µM; in data set [7] it was > 128 µM. The figures for the cytotoxic concentration (CC50) at 96 h in [3] and in data set [8] were 56 µM and > 16 µM, respectively. Further, the selectivity ratio in [4] and in [5] was 1 in each case. Also, the “Ratio CC50/IC50” value in data set [9] and in data set [10] was <0.1 each time.

`Nc1nc(N)c(Br)c(OCCOCP(=O)(O)O)n1`: the EC50 in [1], in data set [2], in data set [6] and in data set [7] was > 156 µM each time. Besides, the CC50 at 96 h in data set [3] amounted to 52 µM. Also, the selectivity ratio in data set [4] and in [5] was < 0.3 each time.

As to `Nc1nc(NCCS(=O)(=O)O)c2ncn(CCOCP(=O)(O)O)c2n1`, the EC50 in data set [1], in data set [2], in data set [6] and in data set [7] was > 126 µM each time. Also, the 50% cytotoxic concentration (CC50) at 96 h in [3] was determined as 258 µM; in data set [8] it was 102 µM. Moreover, the selectivity ratio in data set [4] and in data set [5] was < 2 each time. Also, the “Ratio CC50/IC50” value in data set [9] and in [10] was <1 in each case.

`Nc1nc(N)c2ncn(CCOCP(=O)(O)O)c2n1` [PMEDAP]: the concentration giving a half-maximal response (EC50) is > 173 µM in [1], > 173 µM in [2], 93 µM in data set [6] and 63.7 µM in data set [7]. Further, the CC50 at 96 h in data set [3] stood at 100 µM; in data set [8] it was 8 µM. Moreover, the selectivity ratio in data set [4] and in data set [5] was < 1 each time. The “Ratio CC50/IC50” value in [9] and in data set [10] was 0.1 throughout.

`CC(C)CC(Nc1nc(N)nc2c1ncn2CCOCP(=O)(O)O)C(=O)O` (racemic): the half-maximal effective concentration (EC50) in data set [1] amounted to 53 µM; in [2], 44.3 µM; in [6] it was 77.8 µM; in data set [7], 87.4 µM. In addition, the cytotoxic concentration (CC50) at 96 h in data set [3] was determined as 12 µM; in data set [8], 8 µM. Besides, the results for the selectivity ratio in data set [4] and in data set [5] were 0.2 and 0.3, respectively. The “Ratio CC50/IC50” value in [9] and in data set [10] was 0.1 throughout.

On to `Nc1nc(NCCC(=O)O)c2ncn(CCOCP(=O)(O)O)c2n1`, for which the EC50 in [1], in data set [2], in data set [6] and in data set [7] was > 139 µM throughout. Besides, the 50% cytotoxic concentration (CC50) at 96 h in data set [3] stood at 294 µM; in data set [8] it was 258 µM. The selectivity ratio in data set [4] and in data set [5] was < 2 each time. Moreover, the “Ratio CC50/IC50” value in [9] and in data set [10] was <2 each time.

With `Nc1nc(NC(Cc2ccccc2)C(=O)O)c2ncn(CCOCP(=O)(O)O)c2n1` (racemic), the concentration giving a half-maximal response (EC50) in [1], in data set [2], in data set [6] and in [7] was > 115 µM each time. Further, the CC50 at 96 h in data set [3] turned out to be 101 µM; in [8] it was 27 µM. Further, the selectivity ratio in data set [4] and in data set [5] was < 1 each time. Also, the “Ratio CC50/IC50” value in [9] and in [10] was <0.2 in each case.

On to `Nc1nc2c(ncn2CCOCP(=O)(O)O)c(=O)[nH]1` [GS-438], for which the EC50 in data set [1] was 3.3 µM; in [2], 5.5 µM; in data set [6], 2.9 µM; in data set [7] it was 4.4 µM. In addition, the values for the half-maximal cytotoxic concentration (CC50) at 96 h in data set [3] and in data set [8] were 1 µM and 0.3 µM, respectively. Further, the values for the selectivity ratio in data set [4] and in [5] were 0.3 and 0.2, respectively. Further, the “Ratio CC50/IC50” value in [9] and in [10] was 0.1 throughout.

On to `Nc1nc(NC(CO)C(=O)O)c2ncn(CCOCP(=O)(O)O)c2n1` (racemic), for which the EC50 is 54.5 µM in data set [1], 55.7 µM in data set [2], 81.8 µM in data set [6] and 93.4 µM in data set [7]. In addition, the values for the 50% cytotoxic concentration (CC50) at 96 h in data set [3] and in data set [8] were 3 µM and 2 µM, respectively. Further, the selectivity ratio in data set [4] and in data set [5] was 0.1 each time. The “Ratio CC50/IC50” value in data set [9] and in [10] was 0.03 in each case.

Consider `Cc1nc(N)nc2c1ncn2CCOCP(=O)(O)O`, for which the EC50 in [1], in data set [2], in [6] and in data set [7] was > 174 µM each time. Moreover, the CC50 at 96 h in data set [3] is > 174 µM; in [8], > 70 µM. Moreover, the selectivity ratio in data set [4] came out at 1. In addition, the “Ratio CC50/IC50” value in data set [9] and in data set [10] was 0.4 each time.

For `Nc1nc(NCCOCP(=O)(O)O)c2ncn(CCOCP(=O)(O)O)c2n1`, the EC50 in data set [1], in data set [2], in data set [6] and in data set [7] was > 118 µM throughout.

For the compound `Nc1nc(N(CC(=O)O)CC(=O)O)c2ncn(CCOCP(=O)(O)O)c2n1`, the EC50 in data set [1], in [2], in [6] and in data set [7] was > 124 µM in each case. Also, the CC50 at 96 h in [3] and in [8] was > 124 µM throughout. The selectivity ratio in data set [4] worked out at 1. In addition, the “Ratio CC50/IC50” value in data set [9] and in data set [10] was 1 throughout.

The term EC50 denotes the concentration at which the effect is half-maximal. As usually defined, the CC50 is the concentration that lowers cell viability or growth by half. Higher therefore signals better tolerance by the cells.
